Our source for the yeast fitness values is the RNAGym collection of RNA variant scans (doi:10.1126/science.aae0568).

Variants at the floor of the assay were thinned out.

B1: tRNA (parent)
chain: GUUCCGUUGGCGUAAUGGUAACGCGUCUCCCUCCUAAGGAGAAGACUGCGGGUUCGAGUCCCGUACGGAACG

The variants in this data set derive from B1. Nature of the data set: yeast fitness relative to wild type (ratio to wild type); higher = fitter; tRNA-Arg(CCU), competitive growth, 37 C, YPD. The method, boiled down: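 For this measurement, the tRNA-Arg(CCU) gene was varied by chemical synthesis at a 3% per-site mutation rate across 69 sites, and each variant was placed at the native genomic locus in Saccharomyces cerevisiae. The pooled strains went through a 24-hour competition in YPD at 37°C in six parallel replicates, with amplicons from start and end populations read by 100-nucleotide paired-end sequencing. Darwinian fitness relative to wild type followed from the change in each genotype's frequency. Genotypes needed ≥ 100 starting reads, and estimates < 0.5 were set to 0.5.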
On to GUUCCCUCGGCGUAAUGGUAACGCGUCUCCCUCCUAAGGAACAGACUGCCGGUUCGAGUCCCGUACGGAGCG, for which the yeast fitness was at most 0.5.
With GUUCCCUUGGCGGAAUGAUAACGCGUCUCCCUCCUAAGGAGAAGACUCCGGGUUCGAGUCCCGUACGUAACG, the yeast fitness is at most 0.5.
As for GUUCCCUCGGCGUAAUGGUAACGCGUCUCCCUCCUAAGGAGAUGACUGCGGGUUCGAGCCCCGUACGGAACG, the yeast fitness is at most 0.5.
Turning to GUUCCCUUGGCGUAAUGGUAACGCGUCUCCCACCUAUGGAGAAGACUGCGGGUUCGAGUCCCGUACGGAACG, the yeast fitness was 0.583.
Turning to GUUCCCUCGGCGUAAUGGUAACGCGUCUCCCUCCUAAGGAGAAGACUGCGGGUCCGAAUCCCGUACGGAACG, the yeast fitness was at most 0.5.
On to GUUCCCUUGGCGAAAUGGUUGCGCGUCUCCCUCCUAAGGAGAAGACUGCGGGUUCGAGUCCCGUACGGUACG, for which the yeast fitness was at most 0.5.
Take GUUCCCUUGGCGCAAUGGUAACGCGUCUCCCUUCUAAGGAGCAGACUGCGGGUUCGAGUUCCGUACGGGACG: the yeast fitness came out at 0.665.
Next, GUUCCCUUGGCGUAAUGGUAACGCGUCUCCCUCCUAAGGAGAAGACUGCGGGAUCGAGUCUCGUACGGAACG: at most 0.5; GUUCCCUUGGCGUAACGGUAACGCGUCUCCCUCCUAAGGAGAAGACUGCGGGUUCGAGUCCCGUACGGAACG: 0.803; GUUCCCUUGGCGUAAGGGUAACGCGUCUCCCUCCUAAGGAGAAGACUGCGGGUUCGAGUCCCGUACGGAACG: 0.68.
For GUUCCCUUGGCGUAAAGGUAACGCGUCUCCCUCCUAAGGAGAAGACUGCGGGUUCGAGUCCCGUACGGAACG the value was 0.631; for GUUCCCUUGGCGGAAUGGUAACGCGUCUCCCUCCUAAGGAGAAGACUGCGGGUUGGAGUCCCGUACGGAACG, 0.659; for GUUCCCUUGGCGUAAGGGUAACGCGUCUCCCUCCAAAGGAGAAGACUGCGCGUUCGAGUCCCGUACGGAACG, at most 0.5.
Turning to GUUCCCUUGGCGUAAUGGAAACGCGUCUCCCUCCUAAGGAGAAGACUGCGGGUUCGAGUCCCGUACGGAACG, the yeast fitness was found to be 0.78.
For GUUCCCUUGGCGUAAUGGUAACGCGUCUCCCUCCUAAGGAGAAGACUGCGGGUCCGAGUCCCGUAAGGAACG the value was 0.6; for GUUCCCUCGGCGUAAUGGUAACGCGUCUCCCUCCUAAGGAGAAGACUGUGGGUUCGAGUCCCGUACGGAACG, 0.531.
For GUUCCCUUGGCGUAAUGGUAACGCGUCUCCCUCCAAAGGAGAACACUGCGGGUUCGAGUACCGUACGGAACG the value was at most 0.5; for GUUCCCGUGGCGUAAGGGUAACGCGUCUCCCUCCUAAGGAGAGGACUGCGGGUUCGAGUCCCGUCCGGAACG, 0.805.
For GUUCCCUCGGCGUAAUGGUAAUGCGUCUCCCUCCUAAGGAGAAGACUGCGGGUUCGAGUCCCGUACGGAACG, the yeast fitness was determined as 0.526.
For the variant GUUCCCUCGGCGUAAUGGUAACGCGUCUCCCUCCUAAGGAGAAGACUGUGGGUUCGAGUCCCGUUCGGAACG, the yeast fitness is at most 0.5.
Next, GUUCCCGUGGCGUAAUGGUAACGUGUAUCCCUCCUAAGGAGAAGACUGCGGGUUCGAGUUCCGUACGGAACG: at most 0.5; GUUCCCUUGGCGUAAUGGUAACGCGUCUCCCUCCUAAGGAGAAGACAGCGCGUUCGAGUCCCGUACGGAACG: 0.525; GUUCCCUUGGCGUAAUGGUAACGCGUCUCCCUCCUAAGGAGAAGACUGCGGGCUCGAGUCCUGUAUGGAACG: at most 0.5.
Next, GUUCCCUUGGCGUAAUGGUAACGCGUCUCCCUCCUAAGGAGAAGACUGCGGGUGCGAGUCCCGUACGGAACG: 0.587.
Turning to GUUCCCUUGGCGUAAUGGUAACGCGUCUCCCUCCUAAGGAGAAGACUGCGGGUCCGAGUCCCGUACGGAACG, the yeast fitness stood at 0.898.
As to GUUCCCUUGGCGUAAUGGUAACGCGUCUCCCUCCUAAGGAGAAGACUGCGGGCUCGAGUCCUGUACGGAACG, the yeast fitness is 0.589.
Take GUUCCCUUGGCGCAAUGGUAACGCGUCUCCCUCCUAAGGAGAAGACUGCGGGUUCGAGUCCCGUACGGAACG: the yeast fitness is 0.823.
Regarding GUUCCCUCGGUGUAAUGGUAACGCGUCUCCCUCCUAAGCAGAAGACUGCGGGUUAGAGUCCCGUACGGAACG, the yeast fitness was at most 0.5.
For GUUCCCUCGGCGUAAUGGUGACGCGUCUCCCUCCUAAGGAGAAGACUGCAGGUUCGUGUCCCGUACGGAACG the value was at most 0.5; for GUUCCCUUGGCGUAAUGGUAACGCGUCCCCCUCCUAAGGAGAAGAUUGCGGGUUCGAGUCCCGUACGGGACG, at most 0.5; for GUUCCCUUGGCGUAAGGGUAACGCGUUUCCCUCCUAAGGAGAAGACUGCGGGUUCGAGUGCCGUACGGAACG, 0.582.
Take GUUCCUUUGGCGUAAUGGUAGCGCGUCUCCCUCCUAAGGAGAAGACUGCGGGUUCGAGUCCCGUACGGAGCG: the yeast fitness is 0.562.
GUUCCCUUGGCGUAAGGGUAACGCGUCUCCCUCCUAAGGAGAAGACUGCGGGUUCGAGUCCUGUACGGAACG: the yeast fitness worked out at 0.532.
For GUUCCCUGGGCGUAAUGGGAACGCGUCUCCCUACUAAGGAGCAGACUGCGGGUUCGAAUCCCGUACGGAACG the value was at most 0.5; for GUUCCCGUGGCGUAAUGGUAACGGGUCUCCCUCUUAAGGAGAAGACUGCGGGCUGGAGUCCAGUACGGAACG, at most 0.5; for GUUCCCUUGGCGUAAUGGUAACGCGUCUCCCUCCUAAGGAGAAGACUGCGGGUUCGAGUCCCGGACGGAACG, 0.63.
For GUUCCCUUGGCGUAAUGGUAACGCGUCUCCCUCCUAAGGAGAAGACUGCGGGUUCGAGUCCCGCACGGAACG the value was 0.87.
